Values belong to the compound of their own block, whether it stands above or below them.
Columns and labels:
Endothelin-1 receptor [1] = biological target: T1, Endothelin-1 receptor (Rattus norvegicus, UniProt P26684); assay: Binding affinity against endothelin A receptor in MMQ cells in rat; type: cell-based
T1 sequence (P26684 whole entry): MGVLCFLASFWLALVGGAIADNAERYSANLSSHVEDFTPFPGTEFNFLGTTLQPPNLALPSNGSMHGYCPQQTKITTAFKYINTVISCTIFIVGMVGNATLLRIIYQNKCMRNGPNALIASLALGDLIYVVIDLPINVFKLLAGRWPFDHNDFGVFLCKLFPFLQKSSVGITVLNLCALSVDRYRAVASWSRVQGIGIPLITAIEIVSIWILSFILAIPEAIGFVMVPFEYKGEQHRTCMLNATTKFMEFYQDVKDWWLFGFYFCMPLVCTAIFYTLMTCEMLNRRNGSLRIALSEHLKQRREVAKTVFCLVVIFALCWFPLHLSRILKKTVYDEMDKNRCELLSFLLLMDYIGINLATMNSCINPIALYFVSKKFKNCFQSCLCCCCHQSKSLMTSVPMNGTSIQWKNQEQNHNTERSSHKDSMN

[2] = biological target: T2, Endothelin receptor type B (Homo sapiens, UniProt P24530); assay: Binding affinity against human endothelin B receptor in CHO cells; type: cell-based
T2 sequence (P24530 whole entry): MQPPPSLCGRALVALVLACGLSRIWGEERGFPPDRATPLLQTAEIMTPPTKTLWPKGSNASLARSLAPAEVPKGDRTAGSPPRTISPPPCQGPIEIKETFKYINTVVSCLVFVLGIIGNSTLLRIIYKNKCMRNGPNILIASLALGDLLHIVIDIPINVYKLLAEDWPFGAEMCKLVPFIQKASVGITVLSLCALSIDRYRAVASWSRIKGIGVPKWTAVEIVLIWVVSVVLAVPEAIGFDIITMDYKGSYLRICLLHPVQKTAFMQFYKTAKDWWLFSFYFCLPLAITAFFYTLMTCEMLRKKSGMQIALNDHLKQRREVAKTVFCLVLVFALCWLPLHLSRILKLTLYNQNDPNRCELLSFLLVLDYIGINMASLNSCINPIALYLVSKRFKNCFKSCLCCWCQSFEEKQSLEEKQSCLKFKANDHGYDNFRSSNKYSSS
Outline: (§1)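 Human ET-A and ET-B receptors expressed in CHO cells, run as a second binding assay alongside the rat/porcine screen. IC50 was derived from radioligand displacement: [125I]ET-1 for ET-A and [125I]ET-3 for ET-B.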

[3] = Compound was evaluated for half life period when administered orally; type: ADME, organism-based; details: in vivo, po
Outline: (§2)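 Rats (n = 3) were given 10 mg/kg by oral gavage. Plasma drug concentration was followed over time and compared with the intravenous time course. Oral half-life, Cmax, AUC and oral bioavailability were derived from these profiles.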

[4] = Compound was evaluated for pharmacokinetic data, area under curve (AUC); type: ADME; outline: as §2
[5] = (§3) Compound was evaluated for bioavailability; type: ADME, organism-based; details: eutheria, in vivo; outline: as §2
[6] = Compound was evaluated for pharmacokinetic data, Cmax; type: ADME, organism-based; details: in vivo; outline: as §2
[7] = Compound was evaluated for half life period when administered intravenously; type: ADME, organism-based; details: in vivo, iv
Outline: (§4)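 Rats were dosed by intravenous injection at 5 mg/kg. Plasma drug levels were followed over time, and half-life was derived from the iv time course.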

Endothelin-1 receptor [8] = biological target: T3, Endothelin-1 receptor (Homo sapiens, UniProt P25101); assay: Binding affinity against human Endothelin A receptor; outline: as §1
T3 sequence (P25101 whole entry): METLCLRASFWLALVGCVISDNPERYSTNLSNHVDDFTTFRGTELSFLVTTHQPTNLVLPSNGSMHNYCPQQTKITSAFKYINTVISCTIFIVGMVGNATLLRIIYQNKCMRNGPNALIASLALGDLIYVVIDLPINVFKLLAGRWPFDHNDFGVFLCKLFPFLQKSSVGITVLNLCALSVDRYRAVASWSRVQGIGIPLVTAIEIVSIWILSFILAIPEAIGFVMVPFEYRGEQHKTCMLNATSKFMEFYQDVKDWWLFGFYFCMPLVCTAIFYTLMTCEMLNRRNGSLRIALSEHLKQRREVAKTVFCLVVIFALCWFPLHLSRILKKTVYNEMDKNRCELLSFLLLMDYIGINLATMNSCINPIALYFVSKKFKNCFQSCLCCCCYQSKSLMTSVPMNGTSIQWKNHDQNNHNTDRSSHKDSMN

[9] = Compound was evaluated for half-life period when administered intravenously; type: ADME, organism-based; details: in vivo, iv; outline: as §4
[10] = as §3; type: ADME, organism-based; details: eutheria, in vivo; remark: listed apart in the source
Outline: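 Rats received the drug by intravenous injection (5 mg/kg) and by oral gavage (10 mg/kg), three rats per route. Plasma drug levels were followed over time. Oral bioavailability (F) was derived by comparing plasma exposure after oral dosing with that after iv dosing.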

- IC50 (Endothelin-1 receptor [1]): 0.78 nM
Structure (SMILES): CCCCN(CCCC)C(=O)CN1C[C@H](c2ccc3c(c2)CCO3)[C@@H](C(=O)O)[C@@H]1c1ccc(C)cc1

- IC50 (Endothelin-1 receptor [1]): 5.2 nM
Structure (SMILES): CCCCN(CCCC)C(=O)CN1C[C@H](c2ccc3c(c2)OCCO3)[C@@H](C(=O)O)[C@@H]1c1ccc(CC)cc1

- IC50 (Endothelin-1 receptor [1]): 0.92 nM
Structure (SMILES): CCCCN(CCCC)C(=O)CN1C[C@H](c2ccc3c(c2)CCO3)[C@@H](C(=O)O)[C@@H]1c1ccc(CC)cc1

- IC50 (Endothelin-1 receptor [1]): 1.2 nM
Structure (SMILES): CCCCN(CCCC)C(=O)CN1C[C@H](c2ccc3c(c2)OCC3)[C@@H](C(=O)O)[C@@H]1c1ccc(OC)cc1

- IC50 [2]: 3050 nM
Structure (SMILES): CCCCN(CCCC)C(=O)CN1C[C@H](c2ccc3c(c2)CCO3)[C@@H](C(=O)O)[C@@H]1c1ccc(CC)c(F)c1

- IC50 (Endothelin-1 receptor [1]): 0.17 nM
Structure (SMILES): CCCCN(CCCC)C(=O)CN1C[C@H](c2ccc3c(c2)OCO3)[C@@H](C(=O)O)[C@@H]1c1ccc(CC)cc1

- T1/2 [3]: 4.7 h
- Ki (Endothelin-1 receptor [8]): 0.039 nM
- half-life [9]: 2.1 h
- AUC [4]: 12500 ng·h/mL
- IC50 [2]: 6200 nM
- bioavailability [5]: 71.7%
- Cmax [6]: 1840 ng/mL
Structure (SMILES): CCCCN(CCCC)C(=O)CN1C[C@H](c2ccc3c(c2)CCO3)[C@@H](C(=O)O)[C@@H]1c1ccc(C)c(F)c1 (stereo in doubt; 8a)

Continued, compound first:

Structure (SMILES): CCCCN(CCCC)C(=O)CN1C[C@H](c2ccc3occc3c2)[C@@H](C(=O)O)[C@@H]1c1ccc(OC)cc1
- IC50 (Endothelin-1 receptor [1]): 0.48 nM

Structure (SMILES): CCCCN(CCCC)C(=O)CN1C[C@H](c2ccc3c(c2)OCCO3)[C@@H](C(=O)O)[C@@H]1c1ccc(OC)cc1
- IC50 (Endothelin-1 receptor [1]): 0.85 nM

Structure (SMILES): CCCCN(CCCC)C(=O)CN1C[C@H](c2ccc3c(c2)OCO3)[C@@H](C(=O)O)[C@@H]1c1ccc(CCC)cc1
- IC50 (Endothelin-1 receptor [1]): 1.06 nM

Structure (SMILES): CCCCN(CCCC)C(=O)CN1C[C@H](c2ccc3c(c2)OCCO3)[C@@H](C(=O)O)[C@@H]1c1ccc(CC)c(F)c1
- IC50 [2]: 950 nM

Structure (SMILES): CCCCN(CCCC)C(=O)CN1C[C@H](c2ccc3c(c2)OCO3)[C@@H](C(=O)O)[C@@H]1c1ccc(OC)c(OC)c1
- IC50 (Endothelin-1 receptor [1]): 0.11 nM

Structure (SMILES): CCCCN(CCCC)C(=O)CN1C[C@H](c2ccc3c(c2)OCO3)[C@@H](C(=O)O)[C@@H]1c1ccc(C)cc1
- IC50 (Endothelin-1 receptor [1]): 0.12 nM

Structure (SMILES): CCCCN(CCCC)C(=O)CN1C[C@H](c2ccc3c(c2)OCO3)[C@@H](C(=O)O)[C@@H]1c1ccc(OC)c(F)c1
- IC50 (Endothelin-1 receptor [1]): 0.07 nM

Structure (SMILES): CCCCN(CCCC)C(=O)CN1C[C@H](c2ccc3c(c2)OCO3)[C@@H](C(=O)O)[C@@H]1c1ccc(C(F)(F)F)cc1
- IC50 (Endothelin-1 receptor [1]): 3.28 nM

Structure (SMILES): CCCCN(CCCC)C(=O)CN1C[C@H](c2ccc3c(c2)OCO3)[C@@H](C(=O)O)[C@@H]1c1ccc(F)c(F)c1
- IC50 (Endothelin-1 receptor [1]): 1.38 nM

Structure (SMILES): CCCCN(CCCC)C(=O)CN1C[C@H](c2ccc3c(c2)OCO3)[C@@H](C(=O)O)[C@@H]1c1ccc(OC)cc1
- half-life [3]: 6.2 h
- AUC [4]: 7360 ng·h/mL
- bioavailability ([5]; read-out: Bioavailability): 60.2%
- Cmax ([6]; read-out: Cmax): 3440 ng/mL

Structure (SMILES): CCCCN(CCCC)C(=O)CN1C[C@H](c2ccc3c(c2)CCO3)[C@@H](C(=O)O)[C@@H]1c1ccc(C)c(F)c1 (stereo in doubt; 8)
- half-life [3]: 5.8 h
- AUC [4]: 9400 ng·h/mL
- IC50 [2]: 4400 nM
- bioavailability ([5]; read-out: Bioavailability): 65.6%
- half-life [7]: 4.7 h
- Cmax ([6]; read-out: Cmax): 930 ng/mL

Structure (SMILES): CCCCN(CCCC)C(=O)CN1C[C@H](c2cc(OC)c3c(c2)OCO3)[C@@H](C(=O)O)[C@@H]1CC(C)(C)CCC [ABT-546]
- AUC [4]: 3270 ng·h/mL
- bioavailability [10]: 47.7%

— ChEMBL document CHEMBL1134271 (J Med Chem, 2001)
